Source: publication PMC8148075 (Acta Pharmaceutica Sinica. B, 2020)
Peptide text beside a SMILES is read from it. * marks the point of attachment. Cbz = O=C(OCc1ccccc1)*; CH2F = FC*

What was measured:
NRF2, HO-1 = test: Western blot of NRF2; format: cell-based, human; details: ECa109 and EC9706 cells
ECa109 cells [1] = test: Annexin V-FITC/PI flow cytometry apoptosis assay, ECa109; format: cell-based, human; details: ECa109, CQ 20 μmol/L alone, 72 h, Fig. 5D
[2] = test system: LC3B-II, P62, ATG3, ATG5, ATG7; test: Western blot of autophagy proteins in ESCC cells; format: cell-based, human; details: ECa109 and EC9706 cells
EC9706 cells [3] = test: Annexin V-FITC/PI flow cytometry apoptosis assay, EC9706; format: cell-based, human; details: EC9706, CQ 20 μmol/L alone, 72 h, Fig. 5D
[4] = Toxicity evaluation in xenograft mice; format: in vivo, athymic BALB/c male nude mice; details: for HCT / HGB / MCH / MCHC / MCV / MPV / PLT / RBC / RDW / WBC: blood of xenograft mice, end of treatment; for Toxicity to nude mice (overall): therapeutic doses: SFN 5 mg/kg, CQ 60 mg/kg i.p. every other day, two weeks
ECa109 cells [5] = test: CCK-8 cell proliferation assay, ECa109; format: cell-based, human; details: for IC50: Homo sapiens
Outline: (§1)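 Cells were kept in RPMI-1640 with 10% FBS, penicillin and streptomycin at 37 °C and 5% CO2. They were seeded in 96-well plates and exposed to the test compound over graded concentrations (e.g., 0–80 μmol/L) for 24, 48 or 72 h, alone or with modulators. CCK-8 reagent was then added, and optical density was read after a further 4 h. n = 3.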

ECa109 cells [6] = test: Clonogenic assay, ECa109; format: cell-based, human
Outline: (§2)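 Cells in RPMI-1640 with 10% FBS at 37 °C, 5% CO2, seeded at 1 × 10³ cells/well in 6-well plates. Exposed to test compound (0, 5, 10 μmol/L) and grown 7 days. Colonies rinsed with PBS three times, fixed in 4% paraformaldehyde for 20 min, stained with 1% crystal violet for 30 min, then counted. Three independent experiments.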

EC9706 cells [7] = test: Clonogenic assay, EC9706; format: cell-based, human
Outline: as §2

EC9706 cells [8] = test: CCK-8 cell proliferation assay, EC9706; format: cell-based, human; details: for IC50: Homo sapiens
Outline: as §1

ECa109 xenografts = test: ECa109 xenograft in nude mice, anti-tumor efficiency; format: in vivo, athymic BALB/c male nude mice; details: ECa109 xenograft tumors, Fig. 7D
Outline: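 Male athymic BALB/c nude mice (4–6 weeks old, acclimatised 1 week) received 1 × 10^7 ECa109 cells in 0.2 mL PBS subcutaneously into the right flank. At 90–120 mm3, mice were randomised (n = 5): saline, test compound 5 mg/kg, autophagy inhibitor 60 mg/kg, or combination, i.p. every other day for two weeks. Paraffin sections of fixed tumours were TUNEL-stained; brown positive cells were counted per 1500 tumour cells.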

[9] = test system: LC3, P62, NRF2, HO-1, BCL-2, BAX, cleaved-caspase 9; test: Western blot of tumor tissues from xenograft mice; format: in vivo, athymic BALB/c male nude mice; details: SFN 5 mg/kg, Fig. 7G
Outline: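 Male athymic BALB/c nude mice, 4–6 weeks old, received 1 × 10⁷ ECa109 cells in 0.2 mL PBS s.c. in the right flank. […] Excised tumors were stored at −80 °C and immunoblotted (ECL detection), n = 3.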

[10] = test system: cleaved-caspase 9, BAX, BCL-2; test: Western blot of apoptotic markers in ESCC cells; format: cell-based, human; details: ECa109 and EC9706 cells, SFN 10 μmol/L, 0-24 h, Fig. 2B
Outline: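 ECa109 and EC9706 cells were exposed to 10 μmol/L test compound for 0, 3, 6, 12 and 24 h. Equal protein (30 μg) was separated by SDS-PAGE and transferred to nitrocellulose. Membranes were blocked in 5% skimmed milk for 2 h at room temperature, given primary antibody overnight at 4 °C and secondary antibody for 2 h. Detection by ECL, bands quantified by densitometry, n = 3.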

[11] = test system: mRFP-GFP-LC3 puncta (autophagosomes, autolysosomes); test: mRFP-GFP-LC3 adenovirus autophagy flux, confocal microscopy; format: cell-based, human; details: ECa109 and EC9706 cells, SFN 10 μmol/L or bafilomycin A1 100 nmol/L, 24 h, Fig. 3D
Outline: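 ECa109 and EC9706 cells (3 × 10⁵/well) were infected with mRFP-GFP-LC3 adenovirus for 48 h, then replated on glass-bottom dishes at 1 × 10⁴ cells/well. Treated with 10 μmol/L test compound or 100 nmol/L bafilomycin A1 for 24 h, fixed in 4% paraformaldehyde for 20 min and imaged by confocal microscopy. Yellow (green+red) puncta were scored as autophagosomes and red as autolysosomes, n = 3.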

Het-1A cells = test: CCK-8 cell proliferation assay, Het-1A; format: cell-based; details: Homo sapiens
[12] = organ weight/body weight × 100, xenograft mice, SFN 5 mg/kg, CQ 60 mg/kg i.p.

For `CCN(CC)CCCC(C)Nc1ccnc2cc(Cl)ccc12` (stereo not shown) [CQ, chloroquine, reference compound], the “Effect of CQ on SFN-induced NRF2 in nucleus” value (NRF2, HO-1; CQ 20 μmol/L combined with SFN 10 μmol/L, 48 h, Fig. 5F) was “markedly inhibited the activation of SFN to NRF2”, the “Effect on cell apoptosis” value (ECa109 cells [1]) was “no obvious effects on cell apoptosis” and the “Expression of LC3B-II and P62” value ([2]; CQ 20 μmol/L alone, Fig. 3C) was “promoted expression LC3B-II and P62”. The “Effect on cell apoptosis” value (EC9706 cells [3]) was “no obvious effects on cell apoptosis”, the HCT ([4]; SFN 5 mg/kg, CQ 60 mg/kg i.p.) was 43.05 ± 1.75% and the HGB ([4]; SFN 5 mg/kg, CQ 60 mg/kg i.p.) was 140.67 ± 6.31 g/L. It also gave an MCH ([4]; SFN 5 mg/kg, CQ 60 mg/kg i.p.) of 15.28 ± 0.28 pg, an MCHC ([4]; SFN 5 mg/kg, CQ 60 mg/kg i.p.) of 326.67 ± 4.50 g/L and an MCV ([4]; SFN 5 mg/kg, CQ 60 mg/kg i.p.) of 50.10 ± 0.78 fL. The MPV ([4]; SFN 5 mg/kg, CQ 60 mg/kg i.p.) was 6.52 ± 0.13 fL, the PLT ([4]; SFN 5 mg/kg, CQ 60 mg/kg i.p.) was 941.00 ± 45.99 × 10^9/L and the RBC ([4]; SFN 5 mg/kg, CQ 60 mg/kg i.p.) was 8.60 ± 0.38 × 10^12/L. For the same molecule, the RDW ([4]; SFN 5 mg/kg, CQ 60 mg/kg i.p.) was 16.38 ± 0.08%, the WBC ([4]; SFN 5 mg/kg, CQ 60 mg/kg i.p.) was 4.71 ± 0.99 × 10^9/L and the “Toxicity to nude mice (overall)” value [4] was “no obvious toxicity”.

With `Cc1ccccc1C(=O)N1CCc2cc(-c3nc(NC(=O)Cc4ccc5c(c4)OCO5)sc3C)ccc21` [ML385, reference compound] the “Expression of NRF2 and HO-1” value (NRF2, HO-1; ML385 5-30 μmol/L, Fig. 4C) was “decreased expression of NRF2 and HO-1 in a dose-dependent manner”, the “Effect on cell viability (CCK-8)” value (ECa109 cells [5]; ECa109, ML385 0-200 μmol/L, 48 and 72 h, Fig. 4E) was “significantly inhibited cell viability” and the “Expression of LC3B-II and P62” value ([2]; ML385 20 μmol/L alone, Fig. 4D) was “inhibited LC3B-II and promoted P62 expression”. For the same molecule, the “Effect on colony formation” value (ECa109 cells [6]; ECa109, ML385, 7 days, Fig. 4F) was “significantly inhibited cell viability and colony formation”, the “Effect on colony formation” value (EC9706 cells [7]; EC9706, ML385, 7 days, Fig. 4F) was “significantly inhibited cell viability and colony formation” and the “Effect on cell viability (CCK-8)” value (EC9706 cells [8]; EC9706, ML385 0-200 μmol/L, 48 and 72 h, Fig. 4E) was “significantly inhibited cell viability”.

With `C[S+]([O-])CCCCN=C=S` (stereo not shown) [SFN, Sulforaphane] the “TUNEL positive cells in tumor tissue compared with control” value (ECa109 xenografts) was “large number of TUNEL positive cells”, the “LC3B-II and P62 expression in tumors compared to control” value [9] was “increased of LC3B-Ⅱ and decreased P62 expression” and the “Expression of NRF2 in nucleus” value (NRF2, HO-1; SFN 5 and 10 μmol/L, Fig. 4B) was “increased the expression of NRF2 in nucleus”. It also gave an IC50 (ECa109 cells [5]; ECa-109, 24 h) of 47.4 ± 1.68 µM, an IC50 (ECa109 cells [5]; ECa-109, 48 h) of 20.8 ± 1.32 µM and an IC50 (ECa109 cells [5]; ECa-109, 72 h) of 15.2 ± 1.18 µM. For the same molecule, the “Level of cleaved-caspase 9” value [10] was “increased the levels of cleaved-caspase 9 in a time-dependent manner”, the “Expression of LC3B-II and P62” value ([2]; SFN 10 μmol/L, 0-24 h, Fig. 3A) was “increased LC3B-II and decreased P62” and the “Expression of ATG3, ATG5 and ATG7” value ([2]; SFN 10 μmol/L, 0-24 h, Fig. 4A) was “no changes”. For the same molecule, the “Effect on colony formation” value (ECa109 cells [6]; ECa109, SFN 5 and 10 μmol/L, 7 days, Fig. 1C) was “significantly inhibited the colony formation”, the “Fluorescent puncta (yellow = autophagosomes, red = autolysosomes)” value [11] was “many yellow puncta and red puncta” and the IC50 (Het-1A cells; 48 h) was 34.1 ± 1.53 µM. The IC50 (Het-1A cells; 72 h) was 21.3 ± 1.33 µM, the “Effect on colony formation” value (EC9706 cells [7]; EC9706, SFN 5 and 10 μmol/L, 7 days, Fig. 1C) was “significantly inhibited the colony formation” and the IC50 (EC9706 cells [8]; EC9706, 24 h) was 75.3 ± 1.88 µM. The IC50 (EC9706 cells [8]; EC9706, 48 h) was 41 ± 1.7 µM, the IC50 (EC9706 cells [8]; EC9706, 72 h) was 17.5 ± 1.24 µM and the HCT ([4]; SFN 5 mg/kg, CQ 60 mg/kg i.p.) was 42.62 ± 4.07%. It also gave an HGB ([4]; SFN 5 mg/kg, CQ 60 mg/kg i.p.) of 139.00 ± 13.78 g/L, an MCH ([4]; SFN 5 mg/kg, CQ 60 mg/kg i.p.) of 15.20 ± 0.65 pg and an MCHC ([4]; SFN 5 mg/kg, CQ 60 mg/kg i.p.) of 326.17 ± 3.82 g/L. The MCV ([4]; SFN 5 mg/kg, CQ 60 mg/kg i.p.) was 49.62 ± 0.55 fL, the MPV ([4]; SFN 5 mg/kg, CQ 60 mg/kg i.p.) was 6.62 ± 0.17 fL and the PLT ([4]; SFN 5 mg/kg, CQ 60 mg/kg i.p.) was 867.83 ± 134.68 × 10^9/L. The RBC ([4]; SFN 5 mg/kg, CQ 60 mg/kg i.p.) was 8.59 ± 0.83 × 10^12/L, the RDW ([4]; SFN 5 mg/kg, CQ 60 mg/kg i.p.) was 16.18 ± 0.08% and the WBC ([4]; SFN 5 mg/kg, CQ 60 mg/kg i.p.) was 4.18 ± 0.48 × 10^9/L. For the same molecule, the “Relative organ weight, heart” value [4, 12] was 0.63 ± 0.13%, the “Relative organ weight, left kidney” value [4, 12] was 0.84 ± 0.19% and the “Relative organ weight, liver” value [4, 12] was 6.74 ± 0.35%. The “Relative organ weight, lung” value [4, 12] was 0.72 ± 0.19%, the “Relative organ weight, right kidney” value [4, 12] was 0.98 ± 0.17% and the “Relative organ weight, spleen” value [4, 12] was 0.79 ± 0.14%. For the same molecule, the “Toxicity to nude mice (overall)” value [4] was “no obvious toxicity”.

In the case of `COC(=O)C[C@H](NC(=O)[C@H](C)NC(=O)[C@@H](NC(=O)OCc1ccccc1)C(C)C)C(=O)CF` [Z-VAD-FMK, reference compound] (Cbz-Val-Ala-Asp(OMe)-CH2F), the “Effect on cell proliferation (CCK-8)” value (ECa109 cells [5]; ECa109, Z-VAD-FMK 20 μmol/L alone, 48 h, Fig. 2C) is reported as “no obvious effects on cell proliferation” and the “Effect on cell proliferation (CCK-8)” value (EC9706 cells [8]; EC9706, Z-VAD-FMK 20 μmol/L alone, 48 h, Fig. 2C) is reported as “no obvious effects on cell proliferation”.

In the case of `CO/C1=C\C(C)=C\[C@@H](C)[C@@H](O)[C@@H](C)C/C(C)=C/C=C/[C@H](OC)[C@@H]([C@@H](C)[C@@H](O)[C@H](C)[C@@]2(O)C[C@@H](O)[C@H](C)[C@@H](C(C)C)O2)OC1=O` [bafilomycin A1, reference compound], the “Fluorescent puncta (yellow = autophagosomes, red = autolysosomes)” value [11] is reported as “many yellow puncta”.
